Results gathered from unrelated publications.
Protocols differ between the studies behind these lines.
Target: Protein kinase C gamma type (PRKCG, Homo sapiens, UniProt P05129)

`FC(F)(F)Oc1cccc(-c2cnc3ccc(-c4ccncc4)nn23)c1` gave an activity vs control of 76% (enzyme activity, inhibitor, radiometric; 5 µM).
`COc1cc(Cl)c(C(=O)N[C@@H](CN[C@H]2CC[C@@H](N)CC2)Cc2ccc(C#N)cc2)cc1-c1ccc(CN[C@H](C)c2ccc(C)cc2)o1` gave a remaining activity of 98% (enzyme activity, inhibitor; 1 µM).
With `COc1cc2ncnc(Nc3ccc(Oc4ccccc4)c(C)c3C)c2cc1OC` the inhibition was 1% (enzyme activity, inhibitor; 1 µM).
For `Cc1ccc(Nc2nccc(N(C)c3ccc4c(C)n(C)nc4c3)n2)cc1S(N)(=O)=O`, the inhibition was 45% (enzyme activity, inhibitor; 10 µM).
For `O=C1NC(=O)c2cc(Nc3ccc(F)cc3)c(Nc3ccc(F)cc3)cc21`, the remaining signal was 102% (cell-free assay; 0.5 µM).
`CC/C(=N\NC(=O)NCc1cccc(O)c1)c1ccc(O)c(C)c1O` has an inhibition of 3.6% (enzyme activity, inhibitor; 0.1 µM).
`COc1cc(/C=C/C(=O)CC(=O)/C=C/c2ccc(O)c(OC)c2)ccc1O` has an activity vs control of 85% (enzyme activity, inhibitor; 1 µM).
`CCCOc1ccc(OC)c(F)c1C(=O)c1ccc(C(=O)N[C@@H]2CNC[C@H]2NC(=O)c2ccc3[nH]ncc3c2)cc1` gave a remaining activity of 73% (enzyme activity, inhibitor; 10 µM).
The remaining activity of `O=C(Nc1cnn(-c2csc(C(=O)NC3COC3)c2)c1)Nc1ccccc1Cl` is reported as 98% (enzyme activity, inhibitor; 5 µM).
The remaining signal of `Cc1ccc(NC(=O)c2ccc(C)c(C(F)(F)F)c2)cc1C#Cc1nn(C2CCC(O)CC2)c2ncnc(N)c12` (stereo not shown) is reported as 90% (cell-free assay; 10 µM).
The activity vs control of `CC(C)c1ccc(NC(=O)c2cccs2)c(-c2nc3ccccc3[nH]c2=O)c1` is reported as 106% (enzyme activity, inhibitor; 1 µM).
With `COc1cc(Nc2cnc(C#N)c(O[C@H](C)CN(C)C)n2)ncc1-c1cnn(C)c1` the remaining activity was 80% (enzyme activity, inhibitor, radiometric; 10 µM).
`CCCS(=O)(=O)Nc1ccc(F)c(C(=O)c2c[nH]c3ncc(-c4ccc(Cl)cc4)cc23)c1F` has an inhibition of < 20% (enzyme activity, inhibitor; 1 µM).
`Cc1cnc(NC2CCOCC2)nc1-n1cnc(C(=O)NC(CN)c2cc(F)cc(Cl)c2)c1` (stereo not shown) gave a remaining activity of 85% (enzyme activity, inhibitor, radiometric; 1 µM).
`CC(C)(C)c1nc(-c2cccc(NS(=O)(=O)c3c(F)cccc3F)c2F)c(-c2ccnc(N)n2)s1` gave a remaining activity of 102% (enzyme activity, inhibitor, radiometric; 1 µM).
With `O=C(Nc1cnn(-c2csc(C(=O)NC3COC3)c2)c1)Nc1c(F)cccc1Cl` the remaining activity was 98.3% (enzyme activity, inhibitor; 5 µM).
